Measured values published in ChEMBL document CHEMBL1137220, “2-(2-(dimethylaminomethyl)phenoxy)-5-iodophenylamine: an improved serotonin transporter imaging agent” (J Med Chem, 2004).

Assays:
[1] = Regional brain distribution in rat hypothalamus was determined after 240 min of intravenous administration of the compound; [125I]- is used as radioactive isotope; format: ADME, tissue-based; settings: in vivo, 4 h
Summary of the method: (§1)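 Rats, three per group, injected with 10 μCi tracer in 0.2 mL saline via the femoral vein under ether anesthesia and killed by cardiac excision at the stated time. Cortex (frontal plus occipital), striatum, hippocampus, cerebellum and hypothalamus were dissected, weighed and gamma-counted. Values are % dose/g, calculated by comparison with counts of a 100-fold diluted aliquot of the injected dose.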

[2] = Biodistribution in rat liver was determined after 240 min of intravenous administration of the compound; [125I]- is used as radioactive isotope; format: ADME, organism-based; settings: in vivo, 4 h
Summary of the method: (§2)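 Rats under ether anesthesia, three per group, received 10 μCi tracer in 0.2 mL saline into the femoral vein. They were killed by cardiac excision under ether at each time point. Organs were removed, weighed and counted. Percent dose per organ was calculated against a 1%-of-injected-dose standard counted at the same time.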

[3] = Regional brain distribution in rat hypothalamus was determined after 24 hours of intravenous administration of the compound; [125I]- is used as radioactive isotope; format: ADME, tissue-based; settings: in vivo; summary of the method: as §1
[4] = Regional brain distribution in rat hippocampus was determined after 60 min of intravenous administration of the compound; [125I]- is used as radioactive isotope; format: ADME, tissue-based; settings: in vivo, 1 h; summary of the method: as §1
[5] = Biodistribution in rat muscle was determined after 11 hours of intravenous administration of the compound; [125I]- is used as radioactive isotope; format: ADME, organism-based, Muscle tissue; settings: in vivo
Summary of the method: (§3)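 Rats, three per group, under ether anaesthesia, received 10 μCi of [¹²⁵I]-labelled tracer in 0.2 mL saline into the femoral vein. They were killed by cardiac excision under ether at each time point. Organs were removed, weighed and counted. Percent dose per organ was calculated against counts of a 1% aliquot of the injected dose (100-fold diluted) counted at the same time.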

[6] = Regional brain distribution in rat striatum was determined after 30 min of intravenous administration of the compound; [125I]- is used as radioactive isotope; format: ADME, tissue-based; settings: in vivo, 0.5 h; summary of the method: as §1
[7] = Biodistribution in rat blood was determined after 24 hours of intravenous administration of the compound; [125I]- is used as radioactive isotope; format: ADME, organism-based; settings: in vivo; summary of the method: as §2
[8] = Regional brain distribution in rat striatum was determined after 6 hours of intravenous administration of the compound; [125I]- is used as radioactive isotope; format: ADME, tissue-based; settings: in vivo; summary of the method: as §1
[9] = Biodistribution in rat skin was determined after 60 min of intravenous administration of the compound; [125I]- is used as radioactive isotope; format: ADME, organism-based, Zone of skin; settings: in vivo, 1 h; summary of the method: as §3
[10] = Regional brain distribution in rat striatum was determined after 60 min of intravenous administration of the compound; [125I]- is used as radioactive isotope; format: ADME, tissue-based; settings: in vivo, 1 h; summary of the method: as §1
[11] = Regional brain distribution in rat cortex was determined after 6 hours of intravenous administration of the compound; [125I]- is used as radioactive isotope; format: ADME; settings: in vivo; summary of the method: as §1
[12] = Biodistribution in rat heart was determined after 30 min of intravenous administration of the compound; [125I]- is used as radioactive isotope; format: ADME, organism-based; settings: in vivo, 0.5 h; summary of the method: as §2
[13] = Distribution ratio in hypothalamus and cerebellum was determined after 30 min of intravenous administration of the compound; [125I]- is used as radioactive isotope; format: ADME, tissue-based; settings: rat, 0.5 h
Summary of the method: (§4)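 Rats, three per group, given 10 μCi tracer in 0.2 mL saline into the femoral vein under ether anesthesia, then killed by cardiac excision at the stated time. Brain regions were dissected, weighed and counted. Percent dose/g was calculated against a 1% diluted aliquot of the injected dose. The ratio is (region − cerebellum)/cerebellum on a % dose/g basis, with cerebellum as background.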

[14] = Distribution ratio in hippocampus and cerebellum was determined after 60 min of intravenous administration of the compound; [125I]- is used as radioactive isotope; format: ADME, tissue-based; settings: rat, 1 h
Summary of the method: (§5)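 After femoral-vein injection of 10 μCi [¹²⁵I] tracer in 0.2 mL saline under ether anaesthesia (three rats per group), brain regions were dissected, weighed and counted: cortex (frontal plus occipital), hippocampus, hypothalamus and cerebellum. %dose/g was calculated against a diluted injected-dose standard. Ratio = (region − cerebellum)/cerebellum on a %dose/g basis, with cerebellum as the background region.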

[15] = Distribution ratio in cortex and cerebellum was determined after 60 min of intravenous administration of the compound; [125I]- is used as radioactive isotope; format: ADME, tissue-based; settings: rat, 1 h; summary of the method: as §5
[16] = Biodistribution in rat heart was determined after 2 min of intravenous administration of the compound; [125I]- is used as radioactive isotope; format: ADME, organism-based; settings: in vivo; summary of the method: as §2
[17] = Biodistribution in rat heart was determined after 11 hours of intravenous administration of the compound; [125I]- is used as radioactive isotope; format: ADME, organism-based; settings: in vivo; summary of the method: as §2
[18] = Distribution ratio in striatum and cerebellum was determined after 30 min of intravenous administration of the compound; [125I]- is used as radioactive isotope; format: ADME, tissue-based; settings: rat, 0.5 h; summary of the method: as §4
[19] = Regional brain distribution in rat hippocampus was determined after 24 hours of intravenous administration of the compound; [125I]- is used as radioactive isotope; format: ADME, tissue-based; settings: in vivo; summary of the method: as §1
[20] = Distribution ratio in hippocampus and cerebellum was determined after 6 hrs of intravenous administration of the compound; [125I]- is used as radioactive isotope; format: ADME, tissue-based; settings: rat; summary of the method: as §5
[21] = Biodistribution in rat thyroid was determined after 24 hours of intravenous administration of the compound; [125I]- is used as radioactive isotope; format: ADME, organism-based, Thyroid gland; settings: in vivo; summary of the method: as §3
[22] = Distribution ratio in hippocampus and cerebellum was determined after 11 hrs of intravenous administration of the compound; [125I]- is used as radioactive isotope; format: ADME, tissue-based; settings: rat; summary of the method: as §5
[23] = Distribution ratio in striatum and cerebellum was determined after 2 min of intravenous administration of the compound; [125I]- is used as radioactive isotope; format: ADME, tissue-based; settings: rat; summary of the method: as §4
[24] = Biodistribution in rat blood was determined after 11 hours of intravenous administration of the compound; [125I]- is used as radioactive isotope; format: ADME, organism-based; settings: in vivo; summary of the method: as §2
[25] = Regional brain distribution in rat hippocampus was determined after 120 min of intravenous administration of the compound; [125I]- is used as radioactive isotope; format: ADME, tissue-based; settings: in vivo, 2 h; summary of the method: as §1
[26] = Biodistribution in rat brain was determined after 24 hours of intravenous administration of the compound; [125I]- is used as radioactive isotope; format: ADME, organism-based; settings: in vivo; summary of the method: as §2
[27] = Biodistribution in rat spleen was determined after 30 min of intravenous administration of the compound; [125I]- is used as radioactive isotope; format: ADME, organism-based; settings: in vivo, 0.5 h; summary of the method: as §3
[28] = Biodistribution in rat lung was determined after 240 min of intravenous administration of the compound; [125I]- is used as radioactive isotope; format: ADME, organism-based; settings: in vivo, 4 h; summary of the method: as §2
[29] = Biodistribution in rat kidney was determined after 120 min of intravenous administration of the compound; [125I]- is used as radioactive isotope; format: ADME, organism-based; settings: in vivo, 2 h; summary of the method: as §2
[30] = Distribution ratio in hypothalamus and cerebellum was determined after 24 hours of intravenous administration of the compound; [125I]- is used as radioactive isotope; format: ADME, tissue-based; settings: rat; summary of the method: as §5
[31] = Biodistribution in rat thyroid was determined after 30 min of intravenous administration of the compound; [125I]- is used as radioactive isotope; format: ADME, organism-based, Thyroid gland; settings: in vivo, 0.5 h; summary of the method: as §3
[32] = Biodistribution in rat skin was determined after 11 hours of intravenous administration of the compound; [125I]- is used as radioactive isotope; format: ADME, organism-based, Zone of skin; settings: in vivo; summary of the method: as §3
[33] = Biodistribution in rat skin was determined after 24 hours of intravenous administration of the compound; [125I]- is used as radioactive isotope; format: ADME, organism-based, Zone of skin; settings: in vivo; summary of the method: as §3
[34] = Regional brain distribution in rat cortex was determined after 240 min of intravenous administration of the compound; [125I]- is used as radioactive isotope; format: ADME; settings: in vivo, 4 h; summary of the method: as §1

CN(C)Cc1ccccc1Oc1ccc(I)cc1N
Dose/g [1]: 0.32% | Dose [2]: 3.52% | Dose/g [3]: 0.006% | Dose/g [4]: 0.94% | Dose [5]: 4.01% | Dose/g [6]: 1.16% | Dose [7]: 0.7% | Dose/g [8]: 0.068% | Dose [9]: 13.9% | Dose/g [10]: 1.02% | Dose/g [11]: 0.04% | Dose [12]: 0.32% | Dose/g [13]: 1.06% | Dose/g [14]: 1.3% | Dose/g [15]: 1.35% | Dose [16]: 1.51% | Dose [17]: 0.06% | Dose/g [18]: 0.83% | Dose/g [19]: 0.004% | Dose/g [20]: 1.21% | Dose [21]: 4.61% | Dose/g [22]: 0.09% | Dose/g [23]: 0.01% | Dose [24]: 2.52% | Dose/g [25]: 0.65% | Dose [26]: 0.01% | Dose [27]: 0.84% | Dose [28]: 0.37% | Dose [29]: 1.24% | Dose/g [30]: 0.23% | Dose [31]: 0.15% | Dose [32]: 10.9% | Dose [33]: 4.02% | Dose/g [34]: 0.12%
